B1: tRNA (parent)
chain: GUUCCGUUGGCGUAAUGGUAACGCGUCUCCCUCCUAAGGAGAAGACUGCGGGUUCGAGUCCCGUACGGAACG

This sample holds only a part of the variants without activity. A value given as a limit tells only on which side of the number the result lay.

Variants of B1 are the subject of this data set. Briefly: yeast fitness relative to wild type (ratio to wild type); higher = fitter; tRNA-Arg(CCU), competitive growth, 37 C, YPD. The method, boiled down: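 Gene amplicons from the start population and from each of six end populations were read by 100-nucleotide paired-end sequencing. Those end populations came from pooled Saccharomyces cerevisiae strains carrying tRNA-Arg(CCU) gene variants at the native locus, competed in YPD at 37°C for 24 hours. Fitness relative to wild type was worked out from changes in genotype frequencies. Genotypes needed ≥ 100 starting reads, and estimates < 0.5 were set to 0.5.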
On to GUUCCGUUGGGGUAAUGGUAACGCGUCUCCCUCAUAAGGAGAAGACUGCGGGUUCGAGUCCCGUACGGAACG, for which the yeast fitness amounted to 0.585. As for GUUCCGUUGGCGUAAUGGUAAAGCGUCUACCUCCUAAGGAGAAGACUGCGGGUUCGAGUCCCGUAAGGAACG, the yeast fitness amounted to 0.513.

Regarding GUUCCGUUGGCGUAAUGGUAACGCGUCUCCCUCCUAAGGAGAAAACUGCGGGUACGAGUCCCGUACGGAUCG, the yeast fitness was found to be 0.549. Then GUUCCAUAGGCGUAAUGGUAACGUGUCUCCCUCCUAAGGUGAAGACUGCGGGUUCGAGUCCCGUACGGAACG, with 0.684; and GUUCCGCUGGCGUAAAGGUAACGCGUCUCCCUCCUAAGGAGAAGACUGCGGGUUCGAGUCCCGUACGGAACG, with 0.812. To GUUCCAUCGGCGUAGUGGUUACGCGUCUCCCUCCUAAGGAGAAGUCUGCGGGUUCGAGUCCCGCACGGAACG belongs at most 0.5. For GUUCCGUUGGCGUAAUGGUAACGCGUCUCCCUCCUAAGGAGAAGACUGCGGGUUCGAGACCCGUACGGCACG, the yeast fitness amounted to 0.914. GUUCCGUUGGCGUAAUGGUAGCGCGUCUCCCUCCUAAGGAGAAGACUGCGGGUUCGAGUCCCGCACGGAACG: the yeast fitness amounted to 0.864. Then GUUACGUUGGCGUAAUGGUAACGCGUCUGCCUCCUAAGGAGAAGACUGCGGGUUCGGGACCCGUACGUAGCG, with 0.571. To GUUCCGUUGGCGUAAUGGUAAGGCGUCUCCCUCCUAAGGAGAAGUCUCCGGGUUCGCGUCCCGUACUGAACG belongs at most 0.5. Then GUUCCGUUGACGUAAUGGUAACGCGUCUCCCUCCUGAGGAGAAGACUGCGGGUUCGAGUCCCGUUCGGAACG, with at most 0.5; and GUUCCCUUGGCGUGAUGGUAACGCGUCUCCCUCCUAAGGAGAAGACUGGAGGUUCGAAUCCCGUACGGAACG, with at most 0.5; and GUUCCGUUGGCGUAAUGGUAACGCGUCUCCCUCCUAAGGAGAAGACUGCGGGUUUGAGUCCCGUACGGAUCG, with 0.715. Turning to GUUCCGUUGGUGUAAUGGUAACGCGUCUCCCUCCUAAGGAGAAGACUACGAGUUCGAGUCCCGUACGGAACG, the yeast fitness turned out to be 0.724.

Take GUUCCGUUGGCGUAAUGGUAACGCAUCUCCCUCCUAAGGAGAAGGCUGCGGGUUCGAGUCCCGUGCGGAACG: the yeast fitness was determined as 0.823. Then GUUCCGUUGGCGUAAUGGUUACGCGUCUCCCACCUAAGGAGAAGAGUGCGGGUUCGAGUCCCGUACGGAACG, with 0.586; and GUUCCGUUGGCGUAAUGGAAACGGGUCUCCCUGGUAAGGAGAAGACUGCGGGUUCGGGUCCCGUACGGAACG, with 0.579; and GUUCCGUUGCCGUAAUGAUAAUGCGUCUCCCUCCUAAGGAGAAGACUGCGGGUUCGAGUCCCAUACGGAACG, with at most 0.5. To GUUCGGUUGGCGUAAUGGUAACGCGUCUCCCCCCUAAGGAGAAGACUGCGGGUUCGACUCCCGUACGGAACG belongs 0.665; to GUUCCGUUGGCGUAAUGGUAUCGCGUCUCCCUCCUAAGGAGAAGACUCCGGGUUCGAGUCCCAUACGGAACG, at most 0.5. To GUUCCGUUGGCGUAAUGGUAACGCGUCUCCCUCCCAAGGAGAAGACUGCGGGUUCGAGUCCCGUACGGCACG belongs 0.943; to GUUCCGUUAGCGUAAAGGUAACCAGUCGCCCUCUUAUGGAGAAGACUGCGGGUUCGAGUCCCGUACGGAACG, at most 0.5; to GUUCCGUUGGCGUAAUGGUAACGUGUCUCGCUCCUAAGGAGAAGACUGCGGGUUCGAGUCUCGUUUGGAACG, at most 0.5. As for GUUACGUUGGCGUAAUGGUCACGCGUCUCCCUCCUAAGGAGCAGACUGCGGGUCCGAGUCCCGUACGGAACG, the yeast fitness was at most 0.5.

As to GUUCCGUUGGCGUAAUGGUAACGCGUGUCCAUCCUAAGGAGAAGACUGCGGGUUCGACUCCCGUACGGAACG, the yeast fitness was at most 0.5.

For GUUCCCUUGGCGUAAUGGUAAUGGGUUUAUGUCCUAAGGAGAAGACUGCGGGUUCGAGUCCCGUACGGAACG, the yeast fitness is at most 0.5. To GUUCUGUUGGCGUAAAGGUAACGCGUCUCCCUCCUAAGGAGAAGACUGCGGGUUCGAGUCCCGUACGGAACG belongs 0.882; to GUUCCGUUGCCGUGAUGGUAACGCGUCUCCCUCCUAAGGAGAAGACUGCGGGUUCGAGUCCCGUAUGGAACG, 0.505. Turning to GUUCCAUUGGCGUAGUGGUAAAGCAUCUCCCUUCUAAGGAGAAGACUGCGGCUUCCAGUCCCGUACGGAACG, the yeast fitness was at most 0.5. Regarding GUUCCGUUGGCAUAAUGGUAACGCGUCUCCCUCCUCAGGAGAAGACUGCGGGUUCGAGUCCCGUACGGAACG, the yeast fitness came to 0.628. To GUUCUGUUGGCGUAAUGGUAACGCGUCUCCCUCCUAAGGAGAACACCGCGGGUUCGAGUCCCGUACGGAACG belongs 0.807; to GUUUCGUUGGCGUAAUGGUAACGCGUCUCCCUCCUAAGGAGAAGACUCCGGGUUGGAGUCCCGUACGGUACG, at most 0.5; to GUUCCGUUGGCGUAAUGGUAACGCGUCUCCCUCCUAAGGCGAAGUCUGCGGGUUCGAGUCCCGUACGGAACG, 0.98. Then GUUCCGUUAGCGUAAUGCUAACGCGUCUCCCUCCUAAGGAGAAGACUGCGGGUUCGAGUCCCGUACGGAACG, with 0.643; and GUUCCGUUGGCGUAAUGGUAACGCGUCUCCCUCCUAAGGCGAAGACUGCGGGUUCGAGUCCUGCACGGAACG, with 0.534. To GUUCCAUUGGCGUAAUGGUAACGCGUCUCCCUCCUAAGGAGAAGACUGCGGGUUCGAGUCCUGUCCGGAACG belongs 0.763; to GAUCCAUUGGGGUAAUGGUAACGCGUCUCCCUCCUAAGGAGAAGACUGUGGGUUCGACUCCCGUACGGUACG, at most 0.5; to GUUGCGUUGGGGUAAUGGUAACGCGUCUCCCUCCUAAGGAGAAGACAGUGGGUUCGAGUCCCGUACGGAACG, at most 0.5.

Consider GUUCGGUUGGCGUAAUGGUAACGCGUCUUCCUCCUAAGGAGAAGACUGCGGGUUCGAGUCCCGUACGGACCG, for which the yeast fitness is 0.527. To GUUCCCUUGACGUAAUGGUAACGCGUAUCCCUCCUAAGGAGAAGACUGUGGGUUCGAGUCCCGUAUGGAACG belongs at most 0.5; to GUUCCGUUCGCAUAAUGGUAACGCGUCUACCUCCUAAAGAGAAGACUGCGGGUUCGAGUCCCGUACGGGACG, at most 0.5; to GUUCCGUUGGCGUAAUGGUAACGCGUCUCCUUCCUAAGGAGAAGACUGCGGGUUCGAGUCUCGUACGGAACG, 0.93. Then GUUCCGCUGGCGUAAUGGUAUCGCGUCUCCCUCCUAAGGAGAAGACUGCGGGUUAGAGUCCCGUACGGAACG, with 0.586. To GUUGCGUUGGCGUAAUGGUAACGCGUCUCCCCCCUAAGGAGAAGACUGCGGGUUCGAGUCCCCUACGGAACG belongs 0.605; to GUUCCGUUGGCGUAAUGGUAACGCGUCUCCCUCCUAAGGAGAAGACUGCGCGUUGGAGUCCAGUACGGAACG, at most 0.5.

In the case of GUUCCGUUGGCGUAAUGGUAACGCGUCUCCCUCCCAAGGAGAAGACUGCGGGUUCGAGCCCCGUACGGUACG, the yeast fitness was determined as 0.749. Then GUUCCGUUGGCGUAAAGGUAACGCGUCUCCCUCCUAAGGAGAAGACUGCGGGUUCGAGUCUCGUACGGAACG, with 1.02; and GUUCCGUUGGCGUAAUGGUAACCCGUCUCCCUCCUAAGGAGAAGACUGCGGGUUGGAGUCCCGUACGGUACG, with at most 0.5. Consider GAUCCGUUGGCGUAAUGGUGACGGGUCUCGCUCCUAAGGAGAAGACUGCGGGUUCGAGUCCCGUACGGAACG, for which the yeast fitness is at most 0.5.

Regarding GUUCCGUUGGCGUUAGGGAAACGCGUCUCCCUCCUAAGGAGAAGACUGCGGGUUCGAGUCCCGUACGGAACG, the yeast fitness was at most 0.5. Then GUUCGGUUGGCGUAAUGGUAACGCGUGUCCCUCCUAACGAGAAGACUGCGGGUUCCAGUCCCGUACGGAACG, with at most 0.5; and GUUCCGUUGGCGUAAUGGUAAGGCGUGUCCGUCCUAAGGAGAAGACUGCGGGUUCGAGUCGCGUACGGAACG, with 0.575; and GUUCCGUUGGCGUAAUGGUAACGCGUCUCCCUCCUAUGGAGAGGACUGCGGGUUCGAGUCCCAUACCGAGCG, with 0.802.

In the case of GUUCCGUUGACGUAAUGGUAACGCGUCUCCCUCCUAAGGAGAAGACUGCGGGUUCGAGUCCCGUACGGAUCG, the yeast fitness came out at 0.894. With GUUCCGUUGGCGUAAUGGUAACGCGUCUCCCUCCUAAGGAGAAGACUGCGGGUUCGAGUCGCGGACGGAACG, the yeast fitness is 0.651. Then GUUCCCUUGGCGUAAUGGUAACGCGUCUCCCUCCUAAGGAGAAGACAGCGCGUUCGAGUCCCGUGCGGAACG, with 0.644; and GCUCCGUUGGCGUAAUGGUAACGCGUCUCCCUCCUAAAGAGAAGACUGCGGGUUCGAGUGCCGUACGGAACG, with 0.558.

As for GUUCCGUUGGCGUAAUGGUCAUGCGUCUCCCUCUGAAGGAGAAGACCGCGGGUUCGAGUCCCGUCCGGAACG, the yeast fitness is at most 0.5. Then GUUCCGUUGGCGUAAUGGUAACGCGUUUCCCUCCUAAGGAGAAGAAUGCGGGUUCGAGUCCCGUACGGAGCG, with 0.66; and GUUCCGUAGGCGUAAUGGUCACGCGUCUCCCUCCUAAGGAGUAGACUGCGGGUUCGAGUCCCGUACGGAACG, with at most 0.5; and GUUUGGUUGGCGUAAUGGUAACGCGUCUCCCUCCUACGGAGAAGACUGCGGGUUCGAAUCCUGUACGGAACG, with at most 0.5. Consider GUUCCGUUGGCGUAAUGGUAACCCGUCUCCCUCCUAAGGAGAAGACUGCGGGUGCGAGUCCCGUACGGAACG, for which the yeast fitness is at most 0.5. GGUCCGUUGGCGUAAUGGUACGGCGUCUCCCUCCUAAGGAGAAGGCUGCGAGUUCGAGUCCCGUACGGAACG: the yeast fitness turned out to be 0.697. To GUUCCAUUGGCGUAAUGGUAACGCGUCUCCCUCCUAAGGAGAAGACUGCGGGUUCGAGGCCCGUACGGAACG belongs 0.912; to GUUGUGUUGGCGUAAUGGUAACGCGUCUCCCUCCUGAGGAGAAGACUGCGGGUCCGAGUCCCGUACGGCACG, at most 0.5; to GUUCCGUUGGCGUGGUGGUAACGCGUCUCCCUGUUAAGGAGACGACUGGGGGUUCGAGUCCCGUACGGAACG, at most 0.5.

Regarding GUUUCGUUGGCGUAAUGGUAACGCGUCUCCCCCCUAAGGAGAAGACUGCGGGUUCGAGUCCCGUACGGAACG, the yeast fitness was 0.944. Then GUUCCGUUGGCGUAAUGGUAACGCGUCUCUCUCCUAAGGAGAUGACUGCGGGUUCGAGUCCUGUACGGAACG, with 0.845; and GGUCCGUUGGCGUAAUGGUAACGCGUCUCCCUCCUAAGGAGAAAACUGCGGGUUCGAGUCCCGUACGGAACG, with 0.849. GUUCUGUUGGCGUGAUGGUAACGCGUCUCCCUCCUAAGGAGAAGGCUGCGGGUUCGAGUCCCGUACGGCACG: the yeast fitness is at most 0.5. Then GUUCCGUUGGAGUAGUGGUGACGCGUCUCCCUCCUACGGAGAAGACUGCAGGUUCGAGUCCCGUACCGAACG, with at most 0.5. Then GUUCCGUUGGCGUAAUGGUAACGCGUCUACCUGCCAAGGAGAAGACUGCGGGUUCGAGUCCCGUAUGGAACG, with at most 0.5; and GUUCCGUUGGCGUAAUGGUAUCGCGUCUCUCACCUAAGGAGAAGACUGCGGGUUCGAGUCCCGUACGGAACG, with at most 0.5. Then GUUGUGUUGGCGUAAUGGUAACGCGUCUCCCUCCUAAGGAGAAGACUGAGGGUUCAAGUCCCCUACGAAACG, with at most 0.5; and GUUCCGUUGGCGUAAUGGUGACGCGUCUCCCUCCUUAGGAGAAGACUGCGGGUUCGAGUCCCCCACGGAACG, with 0.666.

For the origin of these results see the RNAGym collection of RNA variant scans (doi:10.1126/science.aae0568).
